Assay results: paper PMC6516474 (Journal of the American Chemical Society, 2019)
Where two headings read alike, the source gives them in different places. Starred links: 1 amine or outer side, 2 acyl side, 3 side chain; linkers in the order of their positions; H or OH if unused. Positions of bridges follow the written chain, without caps; N, C: chain ends. Non-standard residues stand in square brackets, D forms with d. Residues, ends and D or L forms follow the SMILES beside them. Chains are numbered I, II in the order given. Actinocin(9to1) = Cc1c2oc3c(C)ccc(C(=O)[*:1])c3nc-2c(C(=O)[*:2])c(N)c1=O; NMeV = CN[C@H](C(=O)O)C(C)C; Sar = CNCC(=O)O

Experiments:
HEK293T = test: AlamarBlue proliferation assay, HEK293T; format: cell-based; settings: for fold more potent than 81 and digoxin 82: EC50 comparison
NIH-3T3 = test: AlamarBlue proliferation assay, NIH-3T3; format: cell-based, mouse; settings: for toxicity against NIH-3T3: 3 µM; for toxicity to NIH-3T3: growth inhibition screen at 1 and 3 µM; for EC50: read-out: EC50 NIH-3T3, NIH-3T3, inherently-insensitive line
MDA-MB-231 = test: Proliferation EC50, MDA-MB-231; format: cell-based, human; settings: for EC50: read-out: EC50 MDA-MB-231, MDA-MB-231; for fold more potent than 79a: MDA-MB-231, EC50 comparison
[1] = tested on: MEFs (a mouse embryonic fibroblast line); test: Toxicity against MEF; format: cell-based; settings: 3 µM
cancer cell lines = test: Broad anticancer activity over cancer cell lines; format: cell-based; settings: range over cancer cell lines
γ-H2AX [2] = test: Immunofluorescence DNA-damage response, NIH-3T3; format: cell-based, mouse; settings: NIH-3T3, 24 h; 79a 0.111 µM, 92 0.038 µM, 97 0.042 µM; mitomycin C as validation
caspase-3 activation = test: Immunofluorescence apoptosis, NIH-3T3; format: cell-based, mouse; settings: NIH-3T3, 24 h; 79a 0.111 µM, 92 0.038 µM, 97 0.042 µM; mitomycin C as validation
γ-H2AX [3] = test: Immunofluorescence DNA-damage response, HeLa; format: cell-based, human; settings: 24 h, 79a 0.015 µM, 92 0.012 µM
caspase-3 = test: Immunofluorescence apoptosis, HeLa; format: cell-based, human; settings: 24 h, 79a 0.015 µM, 92 0.012 µM
[4] = tested on: HFF1 (a human fibroblast line); test: Toxicity against HFF1; format: cell-based
[5] = tested on: HEK293T, HeLa, Cos7, Raji, NIH-3T3; test: AlamarBlue proliferation screen over a cell line panel; format: cell-based; settings: 2 days
Summary of the method: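 Panel includes Raji (human Burkitt's lymphoma, grown in suspension) and NIH-3T3 (non-transformed mouse fibroblast) alongside adherent lines. Test compounds were screened at 2 µM and 0.6 µM, and proliferation was read by AlamarBlue over 2 days. The assay was validated by comparing normalized AlamarBlue signal averages of DMSO-treated cells with those of cells given 2 µg/ml puromycin (Z′ factor calculated).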

[6] = tested on: HF-II-E (a hepatoma line from rat); test: Toxicity against HF-II-E; format: cell-based
U87 = test: Proliferation EC50, U87; format: cell-based, human; settings: U87, EC50 comparison
HEPG2 = test: Proliferation EC50, HEPG2; format: cell-based, human; settings: HEPG2, EC50 comparison
[7] = tested on: RAW (a virally-transformed mouse macrophage line); test: Toxicity against RAW; format: cell-based
[8] = read-out: EC50 in HEK293T cells, HEK293T, 5 most potent compounds
[9] = Homo sapiens, HEK-293T, 48 h, read-out: EC50 in HEK293T
[10] = read-out: EC50 in HEK293T, HEK293T, proliferation over 2 days, AlamarBlue
[11] = Homo sapiens, HEK-293T, read-out: EC50 in HEK293T cells

SMILES: C[C@@H]1O[C@@H](O[C@H]2CC[C@@]3(CO)[C@H](CC[C@@H]4[C@@H]3CC[C@]3(C)[C@@H](C5=CC(=O)OC5)CC[C@]43O)C2)[C@H](O)[C@H](O)[C@H]1O [79a, cannogenol-L-α-rhamnoside]
- fold more potent than 81 and digoxin 82 (HEK293T; HEK293T): 2–3 fold
- EC50 (HEK293T; [8]): < 100 nM
- toxicity against NIH-3T3 (NIH-3T3): nontoxic
- toxicity to NIH-3T3 (NIH-3T3): none of which were toxic to NIH-3T3
- EC50 (NIH-3T3): > 3000 nM
- EC50 (MDA-MB-231): 111 nM
- toxicity against MEF [1]: nontoxic
- concentrations of broad anticancer activity (cancer cell lines): 10 to 100 nM
- γ-H2AX upregulation (DNA-damage response) (γ-H2AX [2]): did not upregulate
- caspase-3 activation (caspase-3 activation): did not upregulate
- γ-H2AX upregulation (γ-H2AX [3]): upregulated significantly
- caspase-3 upregulation (caspase-3): Little upregulation

SMILES: CN[C@@H]1C[C@H]2O[C@@](C)([C@@H]1OC)n1c3ccccc3c3c4c(c5c6ccccc6n2c5c31)C(=O)NC4 [Staurosporine, reference compound]
- γ-H2AX upregulation (γ-H2AX [3]): upregulated
- caspase-3 upregulation (caspase-3): upregulated

SMILES: Cc1c2oc3c(C)ccc(C(=O)N[C@@H]4C(=O)N[C@H](C(C)C)C(=O)N5CCC[C@H]5C(=O)N(C)CC(=O)N(C)[C@@H](C(C)C)C(=O)O[C@@H]4C)c3nc-2c(C(=O)N[C@@H]2C(=O)N[C@H](C(C)C)C(=O)N3CCC[C@H]3C(=O)N(C)CC(=O)N(C)[C@@H](C(C)C)C(=O)O[C@@H]2C)c(N)c1=O [actinomycin D] (I: T[dV]P[Sar][NMeV] / II: T[dV]P[Sar][NMeV]; ester I:1-I:C, II:1-II:C; linker I:N-II:N via Actinocin(9to1))
- EC50 (HEK293T; [9]): 2 nM

SMILES: C[C@H]1CCC/C=C/[C@@H]2C[C@H](O)C[C@H]2[C@H](O)/C=C/C(=O)O1 [brefeldin A]
- EC50 (HEK293T; [9]): 200 nM

SMILES: C[C@]12C[C@@H](O)[C@H]3[C@@H](CC[C@]4(O)C[C@@H](O)C[C@@H](O)[C@]34CO)[C@@]1(O)CC[C@@H]2C1=CC(=O)OC1 [compound 1, ouabagenin]
- EC50 (HEK293T; [10]): < 1000 nM
- toxicity to NIH-3T3 (NIH-3T3): none of which were toxic to NIH-3T3
- effect against HFF1 [4]: effective

SMILES: C[C@@H]1O[C@@H](O[C@H]2C[C@@H](O)[C@]3(CO)[C@H]4[C@H](O)C[C@]5(C)[C@@H](C6=CC(=O)OC6)CC[C@]5(O)[C@@H]4CC[C@]3(O)C2)[C@H](O)[C@H](O)[C@H]1O [compound 2, ouabain]
- EC50 (HEK293T; [9]): < 1000 nM
- toxicity to NIH-3T3 (NIH-3T3): none of which were toxic to NIH-3T3
- effect against HFF1 [4]: effective

SMILES: C[C@]12CC[C@H]3[C@@H](CC[C@@H]4C[C@@H](O)CC[C@@]43CO)[C@@]1(O)CC[C@@H]2C1=CC(=O)OC1 [compound 5, cannogenol]
- EC50 (HEK293T; [10]): ~1000 nM
- activity against NIH-3T3 in proliferation screen (NIH-3T3; 2 µM, 2 days): activity against every line except NIH-3T3
- activity in proliferation screen ([5]; 0.6 µM): affecting most lines
- activity in proliferation screen ([5]; 2 µM): active

SMILES: C[C@]12CC[C@H](O)C[C@H]1CC[C@@H]1[C@@H]2CC[C@]2(C)[C@@H](C3=CC(=O)OC3)CC[C@]12O [compound 80, digitoxigenin, reference compound]
- EC50 (HEK293T; [9]): < 1000 nM
- toxicity to NIH-3T3 (NIH-3T3): none of which were toxic to NIH-3T3

SMILES: C[C@H]1O[C@@H](O[C@H]2[C@@H](O)C[C@H](O[C@H]3[C@@H](O)C[C@H](O[C@H]4CC[C@@]5(C)[C@H](CC[C@@H]6[C@@H]5CC[C@]5(C)[C@@H](C7=CC(=O)OC7)CC[C@]65O)C4)O[C@@H]3C)O[C@@H]2C)C[C@H](O)[C@@H]1O [compound 81, digitoxin]
- EC50 (HEK293T; [9]): < 1000 nM
- EC50 (HEK293T; [11]): < 100 nM
- toxicity to NIH-3T3 (NIH-3T3): none of which were toxic to NIH-3T3
- effect against HFF1 [4]: effective

SMILES: C[C@H]1O[C@@H](O[C@H]2[C@@H](O)C[C@H](O[C@H]3[C@@H](O)C[C@H](O[C@H]4CC[C@@]5(C)[C@H](CC[C@@H]6[C@@H]5C[C@@H](O)[C@]5(C)[C@@H](C7=CC(=O)OC7)CC[C@]65O)C4)O[C@@H]3C)O[C@@H]2C)C[C@H](O)[C@@H]1O [compound 82, digoxin]
- EC50 (HEK293T; [9]): < 1000 nM
- EC50 (HEK293T; [11]): < 100 nM
- toxicity to NIH-3T3 (NIH-3T3): none of which were toxic to NIH-3T3

SMILES: C[C@@H]1O[C@H](O[C@H]2CC[C@]3(CO)[C@H]4CC[C@]5(C)[C@@H](C6=CC(=O)OC6)CC[C@]5(O)[C@@H]4CC[C@]3(O)C2)[C@H](O)[C@H](O)[C@H]1O [compound 92, strophanthidol-L-α-rhamnoside]
- fold more potent than 81 and digoxin 82 (HEK293T; HEK293T): 2–3 fold
- EC50 (HEK293T; [8]): < 100 nM
- toxicity against NIH-3T3 (NIH-3T3): nontoxic
- EC50 (NIH-3T3): > 3000 nM
- fold more potent than 79a (MDA-MB-231): 3–4 fold
- EC50 (MDA-MB-231): 38 nM
- toxicity against MEF [1]: nontoxic
- effect against HF-II-E [6]: ineffective
- fold more potent than 79a (U87): 3–4 fold
- fold more potent than 79a (HEPG2): 3–4 fold
- concentrations of broad anticancer activity (cancer cell lines): 10 to 100 nM
- γ-H2AX upregulation (DNA-damage response) (γ-H2AX [2]): did not upregulate
- caspase-3 activation (caspase-3 activation): did not upregulate
- γ-H2AX upregulation (γ-H2AX [3]): upregulated significantly
- caspase-3 upregulation (caspase-3): Little upregulation

SMILES: C[C@@H]1O[C@@H](O[C@H]2CC[C@@]3(C)[C@H](CC[C@@H]4[C@@H]3CC[C@]3(C)[C@@H](C5=CC(=O)OC5)CC[C@]43O)C2)[C@H](O)[C@H](O)[C@H]1O [compound 97, digitoxigenin-L-α-rhamnoside]
- fold more potent than 81 and digoxin 82 (HEK293T; HEK293T): 2–3 fold
- EC50 (HEK293T; [8]): < 100 nM
- toxicity against NIH-3T3 (NIH-3T3): nontoxic
- EC50 (NIH-3T3): > 3000 nM
- fold more potent than 79a (MDA-MB-231): 3–4 fold
- EC50 (MDA-MB-231): 42 nM
- toxicity against MEF [1]: nontoxic
- effect against RAW [7]: ineffective
- effect against HF-II-E [6]: ineffective
- fold more potent than 79a (U87): 3–4 fold
- fold more potent than 79a (HEPG2): 3–4 fold
- concentrations of broad anticancer activity (cancer cell lines): 10 to 100 nM
- γ-H2AX upregulation (DNA-damage response) (γ-H2AX [2]): did not upregulate
- caspase-3 activation (caspase-3 activation): did not upregulate

SMILES: CO[C@@]12[C@H](COC(N)=O)C3=C(C(=O)C(C)=C(N)C3=O)N1C[C@@H]1N[C@@H]12 [mitomycin C, reference compound]
- EC50 (HEK293T; [9]): 4000 nM
- γ-H2AX upregulation (DNA-damage response) (γ-H2AX [2]): DDR-upregulation
- caspase-3 activation (caspase-3 activation): Caspase-3-uregulation only in NIH-3T3
